Compound activity as filed in PubChem BioAssay.
Sampled rows, rich in hits. Any-hit rate of the full collection: about 4.1%.
hERG protect = shields human hERG channel from block by proarrhythmic agents; 310,000 tested, 0.51% active; Q12809; AID 1511; activation (rescue from dofetilide block), less the hit threshold, % at 10 µM; CHO-hERG, FluxOR thallium flux, dofetilide IC70 present;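 active means activation above the mean of controls blocked by dofetilide plus 5 SD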;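 further: thallium influx through hERG after potassium depolarization seen as dye fluorescence rise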
KCNQ1 pot = potentiates or activates the human KCNQ1 potassium channel. P51787. CHO-K1 KCNQ1, thallium flux FluxOR fluorescence; hits give high values. B-score at 10 µM. 310,000 tested, 0.35% active;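 active means fluorescence ratio B-score, a plate-corrected score, at least three library SD, with initial intensity B-score within 5 SD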
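assay system = KCNQ1-transfected CHO-K1 cells | medium = assay buffer with matched DMSO | probe or stimulus = depolarizing K+/Tl+ stimulus, K2SO4 and Tl2SO4 each 12.5 mM in 5x stock | dosing = single dose | incubation = dye 90 min, compound 20 min, room temperature | detection = kinetic FluxOR fluorescence, 10 s baseline plus 110 s post-stimulus | evaluation = ratio B score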
KCNK3 block = human KCNK3 channel inhibition, primary screen. 340,000 tested, 0.84% active. AID 602410. CHO-KCNK3 thallium flux, FluxOR fluorescence; hits give low values. B-score at 10 µM. O14649;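 active means B-score under library mean minus 4 SD, starting fluorescence ratio at most library mean plus 5 SD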;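 further: more negative B-score means stronger inhibition of thallium flux through KCNK3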
Cl transport mod = modulates chloride dependent transport by human KCC2 | Q9H2X9 | KCC2 cells, thallium flux FluoZin-2 fluorescence | B-score of Tl+ flux slope (higher = more flux/activation; lower = inhibition) at 10 µM | 190,000 tested, 2.2% active | AID 1456;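 active means thallium flux slope and its plate-corrected score both differing from the plate sample mean at a set confidence after two filtering rounds, in either direction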;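 further: slope of fluorescence scaled to starting intensity during 10 to 20 s after thallium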
KCNK9 inh = human KCNK9 channel inhibition. Q9NPC2. HEK293 KCNK9, FluxOR thallium flux fluorescence; hits give low values. B-score at 10 µM. 310,000 tested, 1.2% active. AID 488922;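 active means ratio B-score over 3 SD below the library mean, with starting fluorescence within 5 SD of its mean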;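 further: negative B-score means less thallium flux so channel inhibition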
KCNQ1 block = blocks the human KCNQ1 potassium channel; CHO-K1 KCNQ1, FluxOR thallium flux fluorescence; hits give high values; B-score at 10 µM; 310,000 tested, 1.3% active;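 active means compounds whose thallium flux B-score, printed positive for inhibition, exceeds three library SD while starting fluorescence stays within three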;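 further: channel opened by potassium depolarization with thallium stimulus after 20 min compound exposure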
KCC2 sec1 = confirmation of human KCC2 transport modulators | shares compounds with Cl transport mod | HEK293-KCC2, thallium flux, FluoZin2 fluorescence; hits give high values | normalised thallium flux (F/F0 slope) at 10 µM | 3,700 tested, 15% active;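 active means thallium flux slope above the same plate's solvent-only control mean plus 3 SD; inconclusive means the two replicate wells disagree; inactive means no significant difference from solvent-only control wells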
KCC2 bumet counter = thallium flux despite bumetanide block in KCC2 cells, secondary assay 3; 3,700 tested, 49% active; normalized thallium flux at 10 µM; shares compounds with Cl transport mod; HEK293-KCC2 + bumetanide/ouabain, thallium flux FluoZin2; hits give high values; AID 1714;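 active means thallium entry rate above the same plate's blocked-transporter control wells by more than 3 SD; inconclusive means the two repeat wells disagree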;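 further: raw slope of fluorescence over initial fluorescence between 10 and 20 s after thallium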
KCC2 secondary2 = confirmation of human KCC2 transport modulators. 3,700 tested, 23% active. normalized thallium flux at 10 µM. AID 1715. HEK293-KCC2, thallium flux FluoZin2 fluorescence; actives lie on both sides; F/F0 rise rate, 10–20 s post-thallium. shares compounds with Cl transport mod;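 active means thallium flux slope more than 3 SD above or below the plate's solvent-only control mean, mostly below; inconclusive means the two repeat wells disagreed; inactive means no significant shift from solvent-only controls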;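 further: raw slope with 0.1% DMSO as baseline and bumetanide as block control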
HEK counter1 = parental HEK flux effect, counter-screen; thallium flux rate (normalised fluorescence) at 10 µM; shares compounds with Cl transport mod; HEK293 parental cells, thallium flux FluoZin2, ouabain; baseline-ratio fluorescence slope, 10–20 s after thallium; 3,700 tested, 46% active;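 active means thallium flux rate significantly above the same plate's solvent-only control wells, beyond their mean plus 3 SD; inconclusive means the two replicate wells gave conflicting results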
KCC2 ouabain = modulates human KCC2 on retest with ouabain; shares compounds with Cl transport mod; HEK293-KCC2, thallium flux FluoZin2 fluorescence; bidirectional: low = inhibitor, high = activator; raw Tl+ flux slope (below DMSO = inhibition, above = activation) at 10 µM; 3,700 tested, 48% active; AID 1717;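 active means thallium flux slope beyond 3 SD from same-plate DMSO control mean in most replicates, usually higher, sometimes lower; inconclusive means repeat tests gave conflicting results; inactive means no significant difference from controls in most replicates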;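 further: slope of initial-normalized fluorescence between seconds 10 and 20 after thallium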
HEK293 Tl flux2 = counter-screen for KCC2 modulators: effect in parental HEK293 cells | thallium flux slope at 10 µM | 3,700 tested, 33% active | thallium flux FluoZin-2 fluorescence slope | shares compounds with Cl transport mod;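 active means thallium flux slope above the same plate's solvent-control mean plus 3 SD in both duplicate wells; inconclusive means duplicate wells that disagreed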;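 further: run without ouabain in cells lacking the KCC2 cotransporter; slope of fluorescence scaled to its starting value between 10 and 20 s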
* marks the source's active call; other numbers are inactive results; i = inactive; ? = inconclusive; . = no result shown.

SMILES	hERG protect	KCNQ1 pot	KCNK3 block	Cl transport mod	KCNK9 inh	KCNQ1 block	KCC2 sec1	KCC2 bumet counter	KCC2 secondary2	HEK counter1	KCC2 ouabain	HEK293 Tl flux2
COc1ccc(CCN2CC(C(=O)NCCCn3nc(C)cc3C)CCC2=O)cc1 (stereo not given)	-6.0	i	i	.	i	i	.	.	.	.	.	.
CCC(CC)C(=O)N1CCN(c2ccccc2)CC1	-2.0	i	i	0.441	i	i	.	.	.	.	.	.
O=C(NNC(=O)c1cc2ccccc2o1)c1ccc(Cl)cc1	-7.8	i	i	8.65*	i	i	0.01	0.0241*	0.033	0.0113*	?	0.0117*
C[C@@H]1ON(C)[C@H]2C[C@H]3c4cc(-c5cccc(F)c5)ccc4CCN3C(=O)[C@@H]12	.	.	i	.	.	.	.	.	.	.	.	.
Cc1cccc(Nc2nc(N)c([N+](=O)[O-])c(N3CC(C)CC(C)C3)n2)c1 (stereo not given)	-11.7	i	i	-0.561	i	i	.	.	.	.	.	.
O=C(CSc1nc2ccccc2c(=O)n1Cc1ccc(F)cc1)NCc1cccs1	-8.6	i	i	27*	i	i	0.00659	0.0312*	0.0498*	0.0353*	0.0384*	0.0359*
CCOc1cc(OCC)cc(C(=O)NC(=S)Nc2cccc(C(F)(F)F)c2)c1	-2.8	i	i	3.34*	i	i	0.00577	0.0136*	0.0343	0.0128*	?	0.0136*
Cc1ccccc1OCCC(=O)N(CC(C)C)c1c(N)n(Cc2ccccc2)c(=O)[nH]c1=O	.	.	i	.	.	.	.	.	.	.	.	.
Cc1cc(C)c(C)c(S(=O)(=O)N2CCC(C(=O)N3CC(C)CC(C)C3)CC2)c1C (stereo not given)	-12.2	i	i	.	i	i	.	.	.	.	.	.
O=C(CN1C(=O)NC2(CCCC2)C1=O)N1CCN(S(=O)(=O)c2ccc(Cl)c(C(F)(F)F)c2)CC1	-14.3	i	i	.	i	i	.	.	.	.	.	.
Cc1ccc(C(=O)Nc2ccc(F)cc2)cc1NC1=NC2CS(=O)(=O)CC2S1 (stereo not given)	-6.5	i	i	.	i	i	.	.	.	.	.	.
O=C(NC(=S)Nc1ccccc1N1CCCC1)c1cccs1	3.4	17*	i	78.6*	i	i	0.0292*	0.144*	?	?	0.0871*	0.0369*
CC(C)(CC(=O)O)CC(=O)Nc1ccc(Oc2ccc(C(C)(C)C)cc2)nc1	0.9	i	i	4.85*	i	i	0.00558	0.00445	0.0299	0.00715	0.0187	0.00982
O=C(COC(=O)c1cc([N+](=O)[O-])ccc1NCCO)c1ccccc1	-1.6	i	i	-3.23*	i	i	0.0072	?	0.0234*	0.00753	?	0.0104
Cc1cc(C)n(C(=O)c2ccc(S(=O)(=O)NCC3CCCO3)cc2)n1 (stereo not given)	-5.8	i	i	.	i	i	.	.	.	.	.	.
COc1ccc(CC(=O)Nc2nc3ccccc3[nH]2)cc1	-6.3	i	i	0.236	i	i	.	.	.	.	.	.
CCCCNC(=S)N=Nc1c(O)[nH]c2ccccc12	-7.8	i	i	25.1*	i	i	?	0.0494*	?	0.035*	0.0401*	0.0246*
c1ccc(CNc2ncnc3sc4c(c23)CCC4)nc1	-3.2	i	i	-4.24*	i	i	0.00974	0.00491	0.0322	0.0059*	0.0206	0.01
COc1ccc(N2CC(C)Cn3c2nc2c3c(=O)n(Cc3ccc(F)cc3)c(=O)n2C)c(OC)c1 (stereo not given)	-6.3	i	i	.	i	i	.	.	.	.	.	.
